Test results: ChEMBL document CHEMBL1140193, “Synthesis and anti-inflammatory evaluation of methylene bridged benzofuranyl imidazo[2,1-b][1,3,4]thiadiazoles” (Eur J Med Chem, 2008)

How the values were obtained:
[1] = tested on: Rattus norvegicus; experiment: Antiinflammatory activity in Wistar albino rat assessed as inhibition of carrageenan-induced paw oedema at 100 mg/kg, po measured 0.5 hrs after carrageenan challenge; type: functional
Method in brief: (§1)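 Albino rats, 6 per group, dosed orally at 100 mg kg^-1; ibuprofen 100 mg kg^-1 as standard. One hour after dosing, 0.1 ml of 1% carrageenan with 2% gum acacia in normal saline injected subplantar into the right hind paw. Paw volume measured by plethysmometer; % inhibition versus control calculated. One-way ANOVA with Dunnett's t test.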

[2] = tested on: Rattus norvegicus; experiment: Analgesic activity in Wistar albino rat […] assessed as increase in reaction time for tail withdrawal at 100 mg/kg, po after 180 mins by tail flick method; type: functional
[3] = tested on: Rattus norvegicus; experiment: Antiinflammatory activity in Wistar albino rat assessed as inhibition of carrageenan-induced paw oedema at 100 mg/kg, po measured 3 hrs after carrageenan challenge; type: functional; method in brief: as §1
[4] = tested on: Rattus norvegicus; experiment: Toxicity in Wistar albino rat assessed as effect on motor activity up to 3 g/kg, po after 8 hrs; type: organism-based; conditions: in vivo, 3000 mg/kg
Method in brief: (§2)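 Acute toxicity: albino rats of either sex in groups of six, oral doses from 100 up to 3000 mg kg^-1. Rats observed continuously for 8 h for changes in motor activity, ataxia, tremors, convulsions, sedation and lacrimation. Ulceration and haemorrhagic spots also inspected.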

[5] = tested on: Rattus norvegicus; experiment: Toxicity in Wistar albino rat assessed as induction of sedation up to 3 g/kg, po after 8 hrs; type: organism-based; conditions: in vivo, 3000 mg/kg; method in brief: as §2
[6] = tested on: Rattus norvegicus; experiment: Analgesic activity in Wistar albino rat […] assessed as increase in reaction time for tail withdrawal at 100 mg/kg, po after 300 mins by tail flick method; type: functional
Method in brief: (§3)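 Rat tail-flick test: latency for the rat to withdraw its tail from hot water at 55 ± 0.5 °C. Drugs given orally. Reaction time in seconds read at 60, 90, 120 and 300 min after dosing. Treated animals compared with control and with a nimesulide standard. Wistar albino rats, 150-200 g, either sex; food withdrawn 12 h before and during testing.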

[7] = tested on: Rattus norvegicus; experiment: Toxicity in Wistar albino rat assessed as induction of convulsions and tremors up to 3 g/kg, po after 8 hrs; type: organism-based; conditions: in vivo, 3000 mg/kg; method in brief: as §2
[8] = tested on: Rattus norvegicus; experiment: Antiinflammatory activity in Wistar albino rat assessed as inhibition of carrageenan-induced paw oedema at 100 mg/kg, po measured 4 hrs after carrageenan challenge; type: functional; method in brief: as §1
[9] = tested on: Rattus norvegicus; experiment: Antiinflammatory activity in Wistar albino rat assessed as inhibition of carrageenan-induced paw oedema at 100 mg/kg, po measured 5 hrs after carrageenan challenge; type: functional; method in brief: as §1
[10] = tested on: Rattus norvegicus; experiment: Analgesic activity in Wistar albino rat […] assessed as reaction time for tail withdrawal at 100 mg/kg, po after 60 mins by tail flick method; type: functional; method in brief: as §3
[11] = tested on: Rattus norvegicus; experiment: Toxicity in Wistar albino rat assessed as mortality up to 3 g/kg, po after 24 hrs; type: organism-based; conditions: in vivo, 3000 mg/kg
Method in brief: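 Albino rats of either sex, six per group, dosed orally from 100 up to 3000 mg kg^-1 body weight. Animals were watched continuously for 8 h for signs of acute toxicity such as altered motor activity, ataxia, tremors, convulsions, sedation and lacrimation, and were checked for mortality over a 24 h period. Food was withheld for 12 h before dosing.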

[12] = tested on: Rattus norvegicus; experiment: Analgesic activity in Wistar albino rat […] assessed as reaction time for tail withdrawal at 100 mg/kg, po after 180 mins by tail flick method; type: functional
[13] = tested on: Rattus norvegicus; experiment: Analgesic activity in Wistar albino rat […] assessed as reaction time for tail withdrawal at 100 mg/kg, po after 30 mins by tail flick method; type: functional
[14] = tested on: Rattus norvegicus; experiment: Analgesic activity in Wistar albino rat […] assessed as reaction time for tail withdrawal at 100 mg/kg, po after 120 mins by tail flick method; type: functional; method in brief: as §3
[15] = tested on: Rattus norvegicus; experiment: Toxicity in Wistar albino rat assessed as induction of gastric ulceration up to 3 g/kg, po after 8 hrs; type: organism-based, Stomach; conditions: in vivo, 3000 mg/kg; method in brief: as §2
[16] = tested on: Rattus norvegicus; experiment: Analgesic activity in Wistar albino rat […] assessed as reaction time for tail withdrawal at 100 mg/kg, po after 300 mins by tail flick method; type: functional; method in brief: as §3
[17] = tested on: Rattus norvegicus; experiment: Antiinflammatory activity in Wistar albino rat assessed as inhibition of carrageenan-induced paw oedema at 100 mg/kg, po measured 2 hrs after carrageenan challenge; type: functional; method in brief: as §1
[18] = tested on: Rattus norvegicus; experiment: Toxicity in Wistar albino rat assessed as induction of haemorrhagic spots up to 3 g/kg, po after 8 hrs; type: organism-based; conditions: in vivo, 3000 mg/kg; method in brief: as §2
[19] = tested on: Rattus norvegicus; experiment: Antiinflammatory activity in Wistar albino rat assessed as inhibition of carrageenan-induced paw oedema at 100 mg/kg, po measured 1 hr after carrageenan challenge; type: functional; method in brief: as §1

SMILES	inhibition in vivo at 100 mg/kg [1]	Activity [2]	inhibition in vivo at 100 mg/kg [3]	Activity [4]	Activity [5]	Activity [6]	Activity [7]	inhibition in vivo at 100 mg/kg [8]	inhibition in vivo at 100 mg/kg [9]	Activity [10]	Activity [11]	Activity [12]	Activity [13]	Activity [14]	Activity [15]	Activity [16]	inhibition in vivo at 100 mg/kg [17]	Activity [18]	inhibition in vivo at 100 mg/kg [19]
Cc1ccc2c(Cc3nn4c(C=O)c(-c5ccc(Cl)cc5)nc4s3)coc2c1	3.6%	193.21%	42.5%	Non-toxic	Non-toxic	142.89%	Non-toxic	47.2%	48.8%	5.35 s	Non-toxic	7.867 s	3.55 s	6.667 s	Non-toxic	6.517 s	24.3%	Non-toxic	11.4%
Cc1ccc2c(Cc3nn4cc(-c5ccc(Cl)cc5)nc4s3)coc2c1	8.38%	259.03%	51.7%	Non-toxic	Non-toxic	196.31%	Non-toxic	55.9%	58.1%	4.033 s	Non-toxic	9.633 s	3.483 s	8.75 s	Non-toxic	7.95 s	42.1%	Non-toxic	13.4%
Cc1ccc2c(Cc3nn4c(CN5CCOCC5)c(-c5ccc(Br)cc5)nc4s3)coc2c1	8.38%	203.76%	43.4%	Non-toxic	Non-toxic	172.08%	Non-toxic	51.2%	52.7%	4.067 s	Non-toxic	8.15 s	3.5 s	6.45 s	Non-toxic	7.3 s	31.7%	Non-toxic	12.4%
Cc1ccc2c(Cc3nn4c(CN5CCOCC5)c(-c5ccc([N+](=O)[O-])cc5)nc4s3)coc2c1	3.6%	246.62%	41.6%	Non-toxic	Non-toxic	199.4%	Non-toxic	48%	51.2%	5.933 s	Non-toxic	9.3 s	3.6 s	8.433 s	Non-toxic	8.033 s	24.3%	Non-toxic	5.19%
Cc1ccc2c(Cc3nn4cc(-c5ccc([N+](=O)[O-])cc5)nc4s3)coc2c1	0%	268.98%	40.9%	Non-toxic	Non-toxic	211.21%	Non-toxic	45.7%	49.8%	7.4 s	Non-toxic	9.9 s	4.65 s	9.567 s	Non-toxic	8.35 s	24.3%	Non-toxic	13.4%
Cc1ccc2c(Cc3nn4c(CN5CCOCC5)c(-c5ccc(Cl)cc5)nc4s3)coc2c1	4.77%	205.62%	43.4%	Non-toxic	Non-toxic	159.03%	Non-toxic	48%	50.4%	5.45 s	Non-toxic	8.2 s	3.767 s	6.767 s	Non-toxic	6.95 s	28.9%	Non-toxic	15.5%
Cc1ccc2c(Cc3nn4c(CO)c(-c5ccc(Cl)cc5)nc4s3)coc2c1	9.61%	165.85%	45.9%	Non-toxic	Non-toxic	102.49%	Non-toxic	54.3%	58.9%	4.35 s	Non-toxic	7.133 s	3.65 s	5.467 s	Non-toxic	5.433 s	28.9%	Non-toxic	14.5%
Cc1ccc2c(Cc3nn4c(C=O)c(-c5ccc(Br)cc5)nc4s3)coc2c1	1.15%	238.53%	10.8%	Non-toxic	Non-toxic	181.4%	Non-toxic	10.2%	12.4%	4.433 s	Non-toxic	9.083 s	3.983 s	6.5 s	Non-toxic	7.55 s	11.2%	Non-toxic	12.4%
Cc1ccc2c(Cc3nn4cc(-c5ccc(Br)cc5)nc4s3)coc2c1	6%	0.633%	10.8%	Non-toxic	Non-toxic	0%	Non-toxic	11.1%	22.5%	2.667 s	Non-toxic	2.7 s	2.65 s	2.583 s	Non-toxic	2.683 s	12%	Non-toxic	10.3%
CC(C)Cc1ccc(C(C)C(=O)O)cc1 (centres undefined) [IBUPROFEN]	42.1%	–	60%	–	–	–	–	66.1%	72.9%	–	–	–	–	–	–	–	42.9%	–	42.3%
CS(=O)(=O)Nc1ccc([N+](=O)[O-])cc1Oc1ccccc1 [NIMESULIDE]	–	260.9%	–	–	–	218.67%	–	–	–	7.683 s	–	9.683 s	5.1 s	8.65 s	–	8.55 s	–	–	–
